Laboratory results as given in ChEMBL document CHEMBL1125776, “Enantioselective and diastereoselective hydroxylation of bufuralol. Absolute configuration of the 7-(1-hydroxyethyl)-2-[1-hydroxy-2-(tert-butylamino)ethyl]benzofurans, the benzylic hydroxylation metabolites” (J Med Chem, 1991).

How the values were obtained:
Homo sapiens [1] = organism: Homo sapiens; assay: Mean of rate of formation in all human liver microsomes.; format: functional, organism-based; set-up: unit not given here
How it was run: (§1)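 Human liver microsomes from frozen bank tissue, washed and resuspended in 100 mM potassium phosphate/20% glycerol/1 mM EDTA, pH 7.4. Incubated with (1'R)- or (1'S)-bufuralol 200 μM, 3 mg protein, NADP+ 1 mM, glucose 6-phosphate 20 mM, MgCl2 10 mM, G6PDH 5 units, 0.20 M phosphate pH 7.4, 37 °C, 30 min. Benzylic alcohols derivatized with (R)-PEIC, reversed-phase HPLC at 248 nm against internal standard, calibration 2-10 μg.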

Homo sapiens [2] = organism: Homo sapiens; assay: Compound was tested for the rate of formation in human liver microsomes 108; format: functional; how it was run: as §1
Homo sapiens [3] = organism: Homo sapiens; assay: Compound was tested for the rate of formation in human liver microsomes 112; format: functional; how it was run: as §1
Homo sapiens [4] = organism: Homo sapiens; assay: Compound was tested for the rate of formation in human liver microsomes 114; format: functional; how it was run: as §1
Homo sapiens [5] = organism: Homo sapiens; assay: Compound was tested for the rate of formation in human liver microsomes 116; format: functional; how it was run: as §1
Rattus norvegicus = organism: Rattus norvegicus; assay: Compound was tested for the rate of formation in rat liver microsomes; format: functional
How it was run: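 Liver microsomes from male Sprague-Dawley rats (~150 g) prepared at 0-4 °C. Incubated with (1'R)- or (1'S)-bufuralol 200 μM, 3 mg protein, NADP+ 1 mM, glucose 6-phosphate 20 mM, MgCl2 10 mM, G6PDH 5 units, 0.20 M phosphate pH 7.4, 37 °C, 30 min. Alcohol diastereomers derivatized with (R)-PEIC, reversed-phase HPLC at 248 nm against internal standard, calibration 10-60 μg.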

Compound	Mean (Homo sapiens [1])	Rate of formation (pM min-1 (mg of protein)-1) (Homo sapiens [2])	Rate of formation (pM min-1 (mg of protein)-1) (Homo sapiens [3])	Rate of formation (pM min-1 (mg of protein)-1) (Homo sapiens [4])	Rate of formation (pM min-1 (mg of protein)-1) (Homo sapiens [5])	Rate of formation (pM min-1 (mg of protein)-1) (Rattus norvegicus)
C[C@H](O)c1cccc2cc([C@H](O)CNC(C)(C)C)oc12	266	363	136	211	355	500
C[C@@H](O)c1cccc2cc([C@@H](O)CNC(C)(C)C)oc12	70.2	86.5	48.9	62.1	83.3	741
C[C@@H](O)c1cccc2cc([C@H](O)CNC(C)(C)C)oc12	66.5	74.5	54.5	61.7	75.3	2270
C[C@H](O)c1cccc2cc([C@@H](O)CNC(C)(C)C)oc12	66.6	101	32	58.8	74.9	96.1
